Measurements: ChEMBL document CHEMBL1142242, “Indanylacetic acid derivatives carrying 4-thiazolyl-phenoxy tail groups, a new class of potent PPAR alpha/gamma/delta pan agonists: synthesis, structure-activity relationship, and in vivo efficacy” (J Med Chem, 2007)
Calls of active or inactive are those of the source. No cut-off for these calls is given here.

What was measured:
[1] = molecular target: T1, Peroxisome proliferator-activated receptor alpha (Homo sapiens, UniProt Q07869); assay: Agonist activity at human PPAR alpha by FRET assay; format: functional
T1 sequence (Q07869 whole entry): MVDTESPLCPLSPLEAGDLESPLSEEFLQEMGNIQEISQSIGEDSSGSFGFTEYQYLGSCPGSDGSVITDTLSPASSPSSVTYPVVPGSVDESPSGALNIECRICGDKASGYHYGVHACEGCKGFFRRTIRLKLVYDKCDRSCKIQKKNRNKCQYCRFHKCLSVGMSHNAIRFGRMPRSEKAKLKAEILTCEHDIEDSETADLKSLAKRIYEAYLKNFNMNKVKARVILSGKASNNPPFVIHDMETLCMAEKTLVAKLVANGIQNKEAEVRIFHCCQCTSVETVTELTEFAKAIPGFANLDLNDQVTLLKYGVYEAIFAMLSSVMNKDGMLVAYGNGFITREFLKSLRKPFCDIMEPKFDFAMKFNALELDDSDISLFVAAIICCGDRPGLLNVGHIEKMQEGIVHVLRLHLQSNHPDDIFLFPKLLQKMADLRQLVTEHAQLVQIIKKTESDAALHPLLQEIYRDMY
Outline: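 Human PPARα ligand binding domain (GST-tagged) association with biotin-labeled co-activator CBP; Eu-labeled anti-GST antibody and streptavidin-APC; incubated 2 h at rt in buffer with or without compound; fluorescence read at 615 or 655 nm emission, 340 nm excitation.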

[2] = molecular target: T2, Peroxisome proliferator-activated receptor gamma (Mus musculus, UniProt P37238); assay: Agonist activity at PPAR gamma in mouse 3T3L1 cells assessed as increase in insulin receptor by IRBA; format: functional, cell-based, 3T3-L1
T2 sequence (P37238 whole entry): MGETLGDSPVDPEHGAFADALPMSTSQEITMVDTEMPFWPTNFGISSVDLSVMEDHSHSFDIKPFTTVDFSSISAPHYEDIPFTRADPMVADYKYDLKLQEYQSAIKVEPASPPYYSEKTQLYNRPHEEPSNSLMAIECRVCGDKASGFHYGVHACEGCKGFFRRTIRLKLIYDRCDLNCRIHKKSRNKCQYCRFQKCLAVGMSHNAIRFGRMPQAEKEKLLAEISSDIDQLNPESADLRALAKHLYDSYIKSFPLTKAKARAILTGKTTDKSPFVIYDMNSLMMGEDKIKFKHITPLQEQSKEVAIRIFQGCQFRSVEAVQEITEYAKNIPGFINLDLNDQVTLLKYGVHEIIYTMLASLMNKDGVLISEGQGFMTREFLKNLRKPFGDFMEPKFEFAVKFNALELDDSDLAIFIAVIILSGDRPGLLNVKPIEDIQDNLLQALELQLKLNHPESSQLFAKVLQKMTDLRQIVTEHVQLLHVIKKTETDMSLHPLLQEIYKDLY

[3] = molecular target: T3, Peroxisome proliferator-activated receptor delta (Homo sapiens, UniProt Q03181); assay: Agonist activity at human PPAR delta by FRET assay; format: functional
T3 sequence (Q03181 whole entry): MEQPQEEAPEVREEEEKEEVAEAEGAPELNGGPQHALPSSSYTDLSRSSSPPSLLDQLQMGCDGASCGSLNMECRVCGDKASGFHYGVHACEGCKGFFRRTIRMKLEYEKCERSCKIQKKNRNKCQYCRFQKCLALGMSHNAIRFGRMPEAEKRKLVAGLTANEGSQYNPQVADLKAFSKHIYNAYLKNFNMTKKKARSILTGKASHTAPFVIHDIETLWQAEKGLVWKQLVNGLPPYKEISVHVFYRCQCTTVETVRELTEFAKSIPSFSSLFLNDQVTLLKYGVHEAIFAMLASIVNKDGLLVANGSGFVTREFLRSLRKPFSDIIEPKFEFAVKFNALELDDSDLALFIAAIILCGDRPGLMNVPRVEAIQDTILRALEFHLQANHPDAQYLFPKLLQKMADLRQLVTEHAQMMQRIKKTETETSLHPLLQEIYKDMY

Mus musculus [4] = assay: Increase of plasma HDLc level in female human apoA1 transgenic mouse at 10 mg/kg; format: functional, organism-based; parameters: dose 10 mg/kg
Outline: (§1)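 hApoA1 transgenic mice, 6 weeks old at purchase, grouped by equal baseline plasma triglyceride; oral dosing once daily for 7 days in 0.5% methylcellulose in water; bled ~24 h after last dose; plasma triglyceride and HDLc by autoanalyzer; mean ± SEM, 6-8 mice.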

Mus musculus [5] = assay: Increase of plasma HDLc level in male human apoA1 transgenic mouse at 10 mg/kg; format: functional, organism-based; parameters: dose 10 mg/kg; outline: as §1
Mus musculus [6] = assay: Reduction of plasma triglyceride level in male human apoA1 transgenic mouse at 10 mg/kg; format: functional, organism-based; parameters: dose 10 mg/kg; outline: as §1

| SMILES | EC50 [1] [nM] | EC50 [2] [nM] | EC50 [3] [nM] | Activity (Mus musculus [4]) | Activity (Mus musculus [5]) | Activity (Mus musculus [6]) |
| --- | --- | --- | --- | --- | --- | --- |
| COc1cc(-c2nc3c(s2)CCCC3)ccc1OCCCOc1ccc2c(c1)CC[C@H]2CC(=O)O | 44 | 84 | 3.3 | – | – | – |
| O=C(O)C[C@@H]1CCc2cc(OCCCOc3ccc4ncoc4c3)ccc21 | > 10000 | > 10000 | 130 | – | – | – |
| CCCc1cc(-c2nc(C)c(C(=O)N(C)C)s2)ccc1OCCCOc1ccc2c(c1)CC[C@H]2CC(=O)O | 140 | 17 | 4.4 | – | – | – |
| COc1ccncc1-c1ccc(OCCCOc2ccc3c(c2)CC[C@H]3CC(=O)O)cc1 | > 10000 | 485 | 43 | – | – | – |
| O=C(O)C[C@@H]1CCc2cc(OCCCOc3ccc(-c4ccc5cc[nH]c5c4)cc3)ccc21 | 6600 | 740 | 1.5 | – | – | – |
| Cc1cc(SCc2sc(-c3ccc(C(F)(F)F)cc3)nc2C)ccc1OCC(=O)O | – | – | – | Active | Dose-dependent effect | Dose-dependent effect |
| COc1ncc(-c2ccc(OCCCOc3ccc4c(c3)CC[C@H]4CC(=O)O)cc2)c(OC)n1 | > 10000 | 300 | 5.6 | – | – | – |
| COc1cc(-c2nc3c(s2)CCCO3)ccc1OCCCOc1ccc2c(c1)CC[C@H]2CC(=O)O | 328 | 181 | 1.3 | – | – | – |
| O=C(O)C[C@@H]1CCc2cc(OCCCOc3ccc(-c4ccc(C(F)(F)F)cn4)cc3)ccc21 | 2900 | 1800 | 0.95 | – | – | – |

Second part, led by results:

| EC50 [1] [nM] | EC50 [2] [nM] | EC50 [3] [nM] | SMILES | Activity (Mus musculus [4]) | Activity (Mus musculus [5]) | Activity (Mus musculus [6]) |
| --- | --- | --- | --- | --- | --- | --- |
| 1610 | 5580 | 4.2 | O=C(O)C[C@@H]1CCc2cc(OCCCOc3ccc(C(F)(F)F)cc3)ccc21 | – | – | – |
| > 10000 | 1520 | 2.4 | CCCc1ccccc1OCCCOc1ccc2c(c1)CC[C@H]2CC(=O)O | – | – | – |
| 254 | 65 | 2.5 | CCc1csc(-c2ccc(OCCCOc3ccc4c(c3)CC[C@H]4CC(=O)O)c(OC)c2)n1 | – | – | – |
| > 10000 | > 10000 | 67 | Cc1ccc(OCCCOc2ccc3c(c2)CC[C@H]3CC(=O)O)cc1C | – | – | – |
| > 10000 | > 10000 | 29 | CCCc1c(OCCCOc2ccc3c(c2)CC[C@H]3CC(=O)O)ccc2c1ccn2C | – | – | – |
| 3950 | 570 | 25 | CCCc1cc(C#N)ccc1OCCCOc1ccc2c(c1)CC[C@H]2CC(=O)O | – | – | – |
| 560 | 49 | 3.4 | COc1cc(-c2nc(C)c(C(C)=O)s2)ccc1OCCCOc1ccc2c(c1)CC[C@H]2CC(=O)O | – | – | – |
| > 10000 | 3300 | 18 | C=CCc1c(OCCCOc2ccc3c(c2)CC[C@H]3CC(=O)O)ccc2[nH]ccc12 | – | – | – |
| 1250 | 280 | 2.9 | Cc1nc(-c2ccc(OCCCOc3ccc4c(c3)CC[C@H]4CC(=O)O)cc2)sc1C | – | – | – |
